# Results gathered from unrelated publications.
# Target: Protein kinase C iota type (PRKCI, Homo sapiens, UniProt P41743)
# Residues used in one study (P41743 1-596): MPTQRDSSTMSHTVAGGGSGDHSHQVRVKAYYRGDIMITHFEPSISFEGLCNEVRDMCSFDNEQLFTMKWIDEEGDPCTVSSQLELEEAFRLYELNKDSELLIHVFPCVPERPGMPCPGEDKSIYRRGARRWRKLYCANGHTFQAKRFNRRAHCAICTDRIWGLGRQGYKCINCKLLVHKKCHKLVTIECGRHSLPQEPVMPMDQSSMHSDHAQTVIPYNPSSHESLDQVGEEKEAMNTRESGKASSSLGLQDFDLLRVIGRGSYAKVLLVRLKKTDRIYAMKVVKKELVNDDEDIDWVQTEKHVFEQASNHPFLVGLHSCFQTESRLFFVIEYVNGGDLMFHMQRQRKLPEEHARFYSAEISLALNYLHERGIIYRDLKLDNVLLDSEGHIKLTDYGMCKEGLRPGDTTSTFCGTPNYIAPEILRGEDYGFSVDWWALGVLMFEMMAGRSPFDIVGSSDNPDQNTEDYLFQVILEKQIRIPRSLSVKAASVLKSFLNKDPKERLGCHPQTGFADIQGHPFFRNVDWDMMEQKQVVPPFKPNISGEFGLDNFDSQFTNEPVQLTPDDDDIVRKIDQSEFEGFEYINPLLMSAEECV
Structure (SMILES),observed,mode,technique,concentration,measurement,result
O=C1NC(=O)c2cc(Nc3ccc(F)cc3)c(Nc3ccc(F)cc3)cc21,cell-free assay,,,0.5 µM,remaining signal,89%
COc1cc(Cl)c(C(=O)N[C@@H](CN[C@H]2CC[C@@H](N)CC2)Cc2ccc(C#N)cc2)cc1-c1ccc(CN[C@H](C)c2ccc(C)cc2)o1,enzyme activity,inhibitor,,1 µM,remaining activity,96%
O=C(Nc1cnn(-c2csc(C(=O)NC3COC3)c2)c1)Nc1ccccc1Cl,enzyme activity,inhibitor,,5 µM,remaining activity,95.5%
CCCS(=O)(=O)Nc1ccc(F)c(C(=O)c2c[nH]c3ncc(-c4ccc(Cl)cc4)cc23)c1F,enzyme activity,inhibitor,,1 µM,inhibition,< 10%
Cc1cc(NC(=O)c2cccc(S(F)(F)(F)(F)F)c2)cc(-n2ccn3nc(-c4cccnc4)cc23)c1,cell-free assay,,competition with immobilised ligand,1 µM,remaining binding,80.4%
Cc1ccc(C(=O)Nc2ccc(CN3CCN(C)CC3)c(C(F)(F)F)c2)cc1C#Cc1cnc2cccnn12,enzyme activity,,,23.5 nM,remaining activity,85%
CNCc1ccc(-c2cc(-c3nc(-c4ccc(S(=O)(=O)C(C)C)cc4)cnc3N)on2)cc1,enzyme activity,inhibitor,,2 µM,inhibition,1%
Cc1cnc(NC2CCOCC2)nc1-n1cnc(C(=O)NC(CN)c2cc(F)cc(Cl)c2)c1 (stereo not drawn),enzyme activity,inhibitor,radiometric,1 µM,remaining activity,106%
CC(C)(C)c1nc2c(s1)c1nc(N)ncc1c1ccc(NS(=O)(=O)c3c(F)cccc3F)c(F)c12,enzyme activity,inhibitor,radiometric,1 µM,remaining activity,91%
CN(C)C1CCN(CC#Cc2nn(C3CCCC3)c3nc(NCc4ccccc4)ncc23)C1 (stereo not drawn),enzyme activity,inhibitor,FRET,10 µM,inhibition,6%
Cc1ccc(C(=O)NCc2ccsc2)cc1C#Cc1cn(C(C)C)c2ncnc(N)c12,enzyme activity,inhibitor,,1 µM,activity vs control,96%
COc1cccc(CNC(=O)c2nc3scc(COCc4ccc(C(=O)O)cc4)c3c(=O)[nH]2)c1,cell-free assay,,competition with immobilised ligand,1 µM,remaining binding,100%
c1ccc(CNc2nc(N3CCOc4ccccc43)nc3c2CCCC3)cc1,target engagement in cells,inhibitor,chemoproteomics,20 mM,inhibition,-0.4%
CCC(=O)N[C@@H]1CC[C@H](C(=O)N(C)c2ccc(-c3nc4ccccc4o3)cc2)C1,cell-free assay,,competition with immobilised ligand,1 µM,remaining binding,84%
CC(C)(O)[C@H]1CC[C@H](Nc2ccc3ncc(-c4cccc(C(F)(F)F)c4)n3n2)CC1,enzyme activity,inhibitor,,1 µM,remaining activity,128%
CCS(=O)(=O)c1cc2cc(C[C@@](O)(CC(C)(C)c3ccc(F)cc3C(N)=O)C(F)(F)F)[nH]c2cn1,cell-free assay,,competition with immobilised ligand,1 µM,remaining binding,100%
CCCOc1ccc(OC)c(F)c1C(=O)c1ccc(C(=O)N[C@@H]2CNC[C@H]2NC(=O)c2ccc3[nH]ncc3c2)cc1,enzyme activity,inhibitor,,10 µM,remaining activity,89%
CO[C@@H](C)c1c(Nc2ccc([C@@H](N(C)C(=O)C3CCS(=O)(=O)CC3)C(F)(F)F)cc2)cnc2cc(Cl)nn12,cell-free assay,,competition with immobilised ligand,1 µM,remaining binding,76%
O=C1Nc2ccc(Cl)cc2C1=Cc1cc(Cl)c(O)c(Cl)c1,cell-free assay,,,0.5 µM,remaining signal,94.1%
O=C(Nc1cnn(-c2csc(C(=O)NC3COC3)c2)c1)Nc1c(F)cccc1Cl,enzyme activity,inhibitor,,5 µM,remaining activity,87.4%
CCN(CC)CCNC(=O)c1c(C)[nH]c(/C=C2\C(=O)Nc3ccc(F)cc32)c1C,enzyme activity,inhibitor,,10 µM,inhibition,1%
COc1cc(-c2cn(C3CCc4c(F)cccc4N(CC(F)(F)F)C3=O)nn2)ccc1-n1cnc(C)c1 (stereo not drawn),cell-free assay,,competition with immobilised ligand,1 µM,remaining binding,100%
CN1CC(Oc2cnc(C#N)cc2-c2ccn3nc(NC(=O)C4CC4)cc3c2)C1,enzyme activity,inhibitor,,1 µM,inhibition,-8%
O=C(NC[C@@H]1[C@H]2CN(C(=O)OCc3cc(C(F)(F)F)cc(C(F)(F)F)c3)C[C@@H]12)c1ccc2[nH]nnc2c1,cell-free assay,,competition with immobilised ligand,1 µM,remaining binding,98%
CCCCNc1ncc2c(-c3ccc(F)cc3)nn(C[C@H]3CC[C@H](N)CC3)c2n1,target engagement in cells,inhibitor,chemoproteomics,20 mM,inhibition,-5.8%
C[C@H](c1cccc(C#N)c1)n1cc(Cl)cc(C(N)=O)c1=N,cell-free assay,,competition with immobilised ligand,1 µM,remaining binding,100%
COc1cc2ncnc(Nc3ccc(Oc4ccccc4)c(C)c3C)c2cc1OC,enzyme activity,inhibitor,,1 µM,inhibition,-4%
